Results from ChEMBL document CHEMBL1212914, “A novel water-soluble gossypol derivative increases chemotherapeutic sensitivity and promotes growth inhibition in colon cancer” (J Med Chem, 2010).
Activity calls are given as the source filed them. No cut-off for these calls is given here.

Assays:
A549 = assay: Cytotoxicity against human A549 cells after 72 hrs by MTT assay; type: functional, cell-based; details: A549, 72 h
Summary of the method: (§1)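 Compounds dissolved in DMSO; cells seeded at 5 × 10^3 per well and treated after adherence with a range of concentrations for 72 h, with DMSO as negative control. MTT was added for 4 h at 37 °C in the dark, formazan dissolved in DMSO, and absorbance read. IC50 (μM) was calculated as the mean of three independent experiments.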

MDA-MB-435 = assay: Cytotoxicity against human MDA-MB-435 cells after 72 hrs by MTT assay; type: functional, cell-based; details: Homo sapiens, MDA-MB-435, 72 h; summary of the method: as §1
MCF7 = assay: Cytotoxicity against human MCF7 cells after 72 hrs by MTT assay; type: functional, cell-based; details: Homo sapiens, MCF7, 72 h; summary of the method: as §1
HCT-116 = assay: Cytotoxicity against human HCT116 cells after 72 hrs by MTT assay; type: functional, cell-based; details: Homo sapiens, HCT-116, 72 h; summary of the method: as §1
B16-F10 = assay: Cytotoxicity against mouse B16F10 cells after 72 hrs by MTT assay; type: functional, cell-based; details: Mus musculus, B16-F10, 72 h; summary of the method: as §1
PC-3 = assay: Cytotoxicity against human PC3 cells after 72 hrs by MTT assay; type: functional, cell-based; details: Homo sapiens, PC-3, 72 h; summary of the method: as §1
4T1 = assay: Cytotoxicity against mouse 4T1 cells after 72 hrs by MTT assay; type: functional, cell-based; details: Mus musculus, 4T1, 72 h; summary of the method: as §1
CT26 [1] = assay: Cytotoxicity against mouse CT26 cells after 72 hrs by MTT assay; type: functional, cell-based; details: Mus musculus, CT26, 72 h; summary of the method: as §1
MCF-7 (Homo sapiens) = assay: Cytotoxicity against human MCF-7 cells after 72 hrs by MTT assay; details: MCF-7, 72 h
CT26 [2] = assay: Induction of apoptosis in mouse CT26 cells assessed as reduction of Bcl-xL protein level at 5 to 10 uM after 24 hrs by immunoblotting; type: functional, cell-based
Summary of the method: (§2)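 CT26 cells were exposed to 5 or 10 μM for the indicated times, with DMSO as control. Lysates were run on 10% SDS-PAGE and transferred to nitrocellulose. Blots were probed overnight at 4 °C for Bcl-2 and Bcl-xL, with β-actin as loading control, and detected by HRP chemiluminescence. Experiments were repeated three times.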

CT26 [3] = assay: Induction of apoptosis in mouse CT26 cells assessed as reduction of Bcl-2 mRNA level at 10 uM after 24 hrs by RT-PCR analysis; type: functional, cell-based
CT26 [4] = assay: Induction of apoptosis in mouse CT26 cells assessed as reduction of Bcl-xL mRNA level at 10 uM after 24 hrs by RT-PCR analysis; type: functional, cell-based
CT26 [5] = assay: Induction of apoptosis in mouse CT26 cells assessed as inhibition of Bcl-2-Bax interaction at 20 uM after 24 hrs by immunoprecipitation analysis; type: functional, cell-based
Summary of the method: (§3)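 CT26 cells were treated for 24 h, with DMSO as control, then lysed in Triton X-100 buffer for 30 min at 4 °C. Lysates were immunoprecipitated overnight at 4 °C with anti-Bcl-2 or anti-Bcl-xL antibody plus protein A-agarose. Eluates were western-blotted for Bax (Bcl-2 pulldown) or Bim (Bcl-xL pulldown).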

CT26 [6] = assay: Induction of apoptosis in mouse CT26 cells assessed as inhibition of Bcl-xL-Bim interaction at 20 uM after 24 hrs by immunoprecipitation analysis; type: functional, cell-based; summary of the method: as §3
CT26 [7] = assay: Antitumor activity against mouse CT26 cells xenografted in BALB/c mouse assessed as decrease of tumor volume at 10 umol/kg, po for 12 consecutive days; type: functional, organism-based
Summary of the method: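 Male BALB/c mice (6-8 weeks) received 5 × 10^5 CT26 cells subcutaneously in the right flank. At 60 mm3, tumor-bearing mice were randomized (n = 4 per group) and dosed by gavage at 10 μmol/kg daily for 12 days in 10% ethanol, with vehicle as control. Tumors were measured every 2 days by caliper; volume = length × width × width × π/6.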

Mus musculus [8] = assay: Toxicity in BALB/c mouse assessed as weight loss at 120 umol/kg, po administered daily once for 12 days; type: organism-based; details: in vivo, 288 h
Summary of the method: (§4)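 Male BALB/c mice aged 6-8 weeks, n = 6 per group, received 120 μmol/kg by gavage once daily for 12 days in 10% ethanol, with 10% ethanol alone as the control. Survival was followed over time, and mice were weighed at day 12 and then sacrificed. Small intestine was paraffin-embedded, cut into 5 μm sections, H&E-stained and examined by light microscopy. Student's t test was used.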

Mus musculus [9] = assay: Toxicity in BALB/c mouse assessed as induction of small intestine damage at 120 umol/kg, po administered daily once for 12 days; type: organism-based; details: in vivo, 288 h; summary of the method: as §4
SW-620 = assay: Cytotoxicity against human SW620 cells after 72 hrs by MTT assay; type: functional, cell-based; details: Homo sapiens, SW-620, 72 h; summary of the method: as §1
[10] = Solubility of the compound in 100 gram of water; type: physicochemical; details: buffer
Summary of the method: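 Water solubility was measured at 37 °C as the mass of compound dissolving in 100 g of H2O.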

[11] = Chemical stability of the compound in phosphate buffered saline at pH 7.2 to 7.4 after 30 mins; type: physicochemical; details: buffer, pH 7.2, 0.5 h
Summary of the method: (§5)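 The compound was incubated for 30 min in PBS (pH 7.2-7.4) or in human or mouse serum, and the amount remaining was analyzed by HPLC.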

Serum [12] = assay: Metabolic stability of the compound in human serum after 30 mins; type: ADME, cell-free; details: 0.5 h; summary of the method: as §5
Serum [13] = assay: Metabolic stability of the compound in mouse serum after 30 mins; type: ADME, cell-free; details: 0.5 h; summary of the method: as §5
CT26 [14] = assay: Cytotoxicity against mouse CT26 cells assessed as cell viability at 20 uM after 24 hrs by […]; type: functional; details: CT26, 24 h, read-out: Activity
Summary of the method: (§6)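 CT26 cells were seeded at 2 × 10^3 per well and, after adherence, exposed to 2, 5, 10 or 20 μM for up to 120 h. Viability was read with a Cell Titer 96 Aqueous One Solution proliferation kit rather than MTT.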

CT26 [15] = assay: Cytotoxicity against mouse CT26 cells assessed as cell viability at 20 uM after 48 hrs […]; type: functional; details: CT26, 48 h, read-out: Activity; summary of the method: as §6
CT26 [16] = assay: Cytotoxicity against mouse CT26 cells assessed as complete cell death at 20 uM after 72 hrs by […]; type: functional, cell-based; summary of the method: as §6
CT26 [17] = assay: Cytotoxicity against mouse CT26 cells at 5 to 10 uM after 24 hrs by […]; type: functional, cell-based; summary of the method: as §6
CT26 [18] = assay: Cytotoxicity against mouse CT26 cells assessed as cell viability at 2 uM after 120 hrs by […]; type: functional; details: CT26, 120 h, read-out: Activity; summary of the method: as §6
CT26 [19] = assay: Cytotoxicity against mouse CT26 cells at 2 to 20 uM by […]; type: functional, cell-based; details: TDE = time-dependent effect; summary of the method: as §6
CT26 [20] = assay: Induction of apoptosis in mouse CT26 cells at 5 to 10 uM by TUNEL assay; type: functional, cell-based; details: TDE = time-dependent effect
Summary of the method: (§7)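 After treatment at various concentrations and times, CT26 cells were PBS-washed and fixed in 4% paraformaldehyde for 1 h at room temperature. They were permeabilized for 2 min on ice, then incubated with TUNEL reaction mixture for 1 h at 37 °C in the dark and counterstained with DAPI. TUNEL-positive cells were counted by fluorescence microscopy in five random fields and averaged; DMSO served as control.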

CT26 [21] = assay: Induction of apoptosis in mouse CT26 cells after 24 to 72 hrs by TUNEL assay; type: functional, cell-based; summary of the method: as §7
CT26 [22] = assay: Induction of apoptosis in mouse CT26 cells assessed as reduction of Bcl-2 protein level at 5 to 10 uM after 24 hrs by immunoblotting; type: functional, cell-based; summary of the method: as §2

## Cc1cc2c(C(C)C)c(O)c(O)c(/C=N/[C@@H](Cc3ccccc3)C(=O)O)c2c(O)c1-c1c(C)cc2c(C(C)C)c(O)c(O)c(/C=N/[C@@H](Cc3ccccc3)C(=O)O)c2c1O
A549
  IC50: 5.38 µM
MDA-MB-435
  IC50: > 40 µM
MCF7
  IC50: > 40 µM
HCT-116
  IC50: > 40 µM
B16-F10
  IC50: 22.4 µM
PC-3
  IC50: 28.4 µM
4T1
  IC50: > 40 µM
CT26 [1]
  IC50: 7.36 µM
MCF-7 (Homo sapiens)
  IC50: > 40 µM

## COC(=O)C(/N=C/c1c(O)c(O)c(C(C)C)c2cc(C)c(-c3c(C)cc4c(C(C)C)c(O)c(O)c(/C=N/C(C(=O)OC)c5c[nH]c6ccccc56)c4c3O)c(O)c12)c1c[nH]c2ccccc12 (configuration not stated)
A549
  IC50: > 40 µM
MDA-MB-435
  IC50: > 40 µM
MCF7
  IC50: > 40 µM
HCT-116
  IC50: > 40 µM
B16-F10
  IC50: > 40 µM
PC-3
  IC50: > 40 µM
4T1
  IC50: > 40 µM
CT26 [1]
  IC50: > 40 µM
MCF-7 (Homo sapiens)
  IC50: > 40 µM

## CO[C@@H](c1ccc([N+](=O)[O-])cc1)[C@H](CO)/N=C/c1c(O)c(O)c(C(C)C)c2cc(C)c(-c3c(C)cc4c(C(C)C)c(O)c(O)c(/C=N/[C@@H](CO)[C@@H](OC)c5ccc([N+](=O)[O-])cc5)c4c3O)c(O)c12
A549
  IC50: > 40 µM
MDA-MB-435
  IC50: > 40 µM
MCF7
  IC50: > 40 µM
HCT-116
  IC50: 17.7 µM
B16-F10
  IC50: > 40 µM
PC-3
  IC50: > 40 µM
4T1
  IC50: > 40 µM
CT26 [1]
  IC50: > 40 µM
MCF-7 (Homo sapiens)
  IC50: > 40 µM

## CC1=C(C2=C(C)C(=O)c3c(c(/C=N/[C@@H]4C(=O)N5[C@@H]4SC(C)(C)[C@@H]5C(=O)[O-])c(O)c(O)c3C(C)C)C2=O)C(=O)c2c(/C=N/[C@@H]3C(=O)N4[C@@H]3SC(C)(C)[C@@H]4C(=O)[O-])c(O)c(O)c(C(C)C)c2C1=O.[Na+].[Na+]
CT26 [2]
  Activity: Active
CT26 [3]
  Activity: inactive
CT26 [4]
  Activity: inactive
CT26 [5]
  Activity: Active
CT26 [6]
  Activity: Active
CT26 [7]
  Activity: Active
Mus musculus [8]
  Activity: Non-toxic
Mus musculus [9]
  Activity: Non-toxic
A549
  IC50: 8.77 µM
MDA-MB-435
  IC50: > 40 µM
MCF7
  IC50: 29.1 µM
SW-620
  IC50: 6.56 µM
HCT-116
  IC50: 17.4 µM
B16-F10
  IC50: 11.1 µM
PC-3
  IC50: 29.5 µM
4T1
  IC50: 28.2 µM
CT26 [1]
  IC50: 6.59 µM
[10]
  solubility: 9.25 g
[11]
  Stability: Stable
Serum [12]
  Stability: Stable
Serum [13]
  Stability: Stable
CT26 [14]
  viability at 20 µM: 80%
CT26 [15]
  viability at 20 µM: 60%
CT26 [16]
  Activity: Active
CT26 [17]
  Activity: Active
CT26 [18]
  viability at 2 µM: > 90%
CT26 [19]
  Activity: tde
CT26 [20]
  Activity: tde
CT26 [21]
  Activity: Dose-dependent effect
CT26 [22]
  Activity: Active
